Only some compounds are listed: those with a hit (about 1% of all), similar ones and a draw of the others.
KLK5 inh – inhibitors of human kallikrein 5 | recombinant hK5, fluorogenic AMC substrate cleavage | inhibition, % at 5 µM | 0.59% of 210,000 active | AID 873;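 active = inhibition of 40% or more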
Target sequence (Q9Y337 67-293 limits assumed): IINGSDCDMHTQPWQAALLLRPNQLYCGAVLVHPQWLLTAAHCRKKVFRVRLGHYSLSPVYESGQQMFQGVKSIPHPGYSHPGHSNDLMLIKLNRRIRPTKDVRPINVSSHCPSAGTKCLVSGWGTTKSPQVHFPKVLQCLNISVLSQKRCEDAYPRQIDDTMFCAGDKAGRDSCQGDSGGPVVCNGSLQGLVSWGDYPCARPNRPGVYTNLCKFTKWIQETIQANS
FXIa inh – factor XIa (human) inhibition. P03951. purified FXIa, Boc-Glu-Ala-Arg-AMC fluorogenic substrate. inhibition, % at 5 µM. 0.14% of 220,000 active. AID 798;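 active = inhibition of at least 40%; inactive = inhibition below 40%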;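 also: fluorescence of freed AMC excited at 355 nm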
FXIIa inh 1536 – factor XIIa (human) inhibition; AID 800; purified FXIIa, Boc-QGR-AMC fluorogenic substrate, 2 h; inhibition, % at 5 µM; P00748; 0.3% of 220,000 active; in the data active = inhibition above about 40%
thrombin 1536 – blocks human thrombin protease activity; inhibition, % at 5 µM; 0.26% of 220,000 active; alpha-thrombin, Boc-VPR-AMC fluorogenic substrate cleavage; AID 1046;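 active = inhibition at or above 40%; inactive = inhibition below 40%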
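System – human alpha-thrombin · Medium – pH 7.5 Tris (50 mM) with NaCl 150 mM, Tween 20 0.05% · Compound – single-point dosing at 5 µM, 0.2% DMSO · Incubation – enzyme reaction carried out at room temperature · Technique – fluorescence of released AMC, ex 355 nm, em 460 nm · Read-out basis – % inhibition of thrombin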
Each line names hits and unclear results; the compound was inactive in the other large screens.

COc1ccc(OC)c(-c2csc(NC(=O)Cc3cccs3)n2)c1	none
COc1cccc(NC(=O)Nc2ccccc2SC)c1	FXIIa inh 1536 102
C=CCOC(=O)c1c(C)nc2cc3c(cc2c1C)OCO3	KLK5 inh 44
Cc1nc(NC(=O)c2ccccc2)nc2cc3c(cc12)OCO3	none
Cc1nonc1CN(C)C(=O)CC1C(=O)NCCN1Cc1cccc(C(F)(F)F)c1 (stereo not given)	none
COc1ccc(C2=CSC3=NCCN23)cc1F	FXIIa inh 1536 101
Cc1ccc(C(=O)NCCN2CCNC2=O)cc1	KLK5 inh 44, FXIIa inh 1536 47
Cc1cc(C(=O)NCc2ccc(F)cc2)n(-c2ccccc2)n1	none
c1coc(-c2nc3ccccc3nc2-c2ccco2)c1	FXIIa inh 1536 45
CCOC(=O)c1cc(-c2ccccc2)sc1NC(=O)C(C)OC(=O)c1cccnc1OCC (stereo not given)	none
COc1ccc(C2CC(c3cccs3)=NN2C(=O)COC(=O)c2cncc(Br)c2)cc1OC (stereo not given)	none (no result: FXIIa inh 1536)
Cc1nn(C(C)C(=O)NCC2CCCO2)c(=O)c2cc3occc3n12 (stereo not given)	KLK5 inh 43
O=C(Cn1nnc(-c2ccncc2)n1)NCCc1ccccc1	KLK5 inh 48
O=C(Nc1cccc(F)c1)C1CCN(C(=O)c2ccccc2Cl)CC1	KLK5 inh 46
O=C(Cn1nc(-c2ccc(Cl)cc2)ccc1=O)NCC1CCCO1 (stereo not given)	KLK5 inh 51
O=C(Nc1ccc(S(=O)(=O)NCc2ccco2)cc1)C1CCCCC1	none (no result: KLK5 inh)
Cc1ccc(S(=O)(=O)n2nc(-c3cccnc3)nc2N)cc1	none
CN(C)c1ccc(C(=S)N2CCCCCC2)cc1	none
COC(=O)CN1C(=O)C(O)(CC(=O)c2ccc(Cl)cc2)c2ccccc21 (stereo not given)	thrombin 1536 41
O=C(Nc1ccncc1)c1ccc2c(c1)C(=O)N(C1CCCCC1)C2=O	none
Cc1ccc(CN(C)CC(=O)Nc2ccc3c(c2)CCC3)cc1	KLK5 inh 47
Cc1c(NC(=O)CC(=O)Nc2c(C)n(C)n(-c3ccccc3)c2=O)c(=O)n(-c2ccccc2)n1C	none
Cc1nnc(SCCn2c(Br)nc3c2c(=O)[nH]c(=O)n3C)s1	FXIa inh 44
Cc1cc(NC(=O)CSc2nc3ccccc3c(=O)n2-c2ccccc2)no1	KLK5 inh 43
O=C(Nc1ccccc1Cl)c1ccccc1Cl	none
O=C(C1CCCO1)N1CCN(C(=S)Nc2ccc(Cl)cc2)CC1 (stereo not given)	none
COc1ccc(N=C2O/C(=C/c3sc(=S)n(CC4CCCO4)c3O)N=C2C#N)cc1 (stereo not given)	none
CC(=O)c1ccc(-c2nnc(CCC(=O)N(C)Cc3c(C)nc4ccccn34)o2)s1	none (no result: KLK5 inh)
CCOCCCNC(=O)c1cccs1	KLK5 inh 42
Cc1cc(C)c2c3c(sc2n1)C(c1cccc(F)c1)C(C#N)=C(N)O3 (stereo not given)	thrombin 1536 60
CCOc1ccccc1NC(=S)NCc1ccco1	KLK5 inh 45
O=C(NCCCCNC(=O)C(F)(F)F)C(F)(F)F	none
O=S(=O)(Cc1ccccc1)N1CCN(Cc2ccc3c(c2)OCO3)CC1	none
COc1cc(C(=O)OCC(=O)NC2CCS(=O)(=O)C2)ccc1OCc1c(C)noc1C (stereo not given)	none
COc1ccc(NC(=O)CSc2nc3ccccc3c(=O)n2CCCN2CCCCC2)c(OC)c1	KLK5 inh 49
O=C(CN(Cc1cccs1)C(=O)CNS(=O)(=O)c1ccccc1)NCc1ccco1	KLK5 inh 89
CC(C)Cn1c(N)c(C(=O)CSc2ccc3c(c2)OCCO3)c(=O)n(C)c1=O	none
COCCCNC(=O)C(F)(F)C(F)(F)C(=O)NCCCOC	KLK5 inh 122
Cc1cc(C)nc(SCC(=O)n2c3c(c4ccccc42)CCCC3)n1	none
C/C=N\NC(=O)COc1cc(C)ccc1C	none
CN(C)S(=O)(=O)Oc1ccsc1C(=O)Nc1cccc(Cl)c1	FXIIa inh 1536 47
NC(=O)C1(N2CCCCC2)CCN(C(=O)CSc2nc3ccccc3s2)CC1	KLK5 inh 59
NC(=O)c1oc2ccc(Cl)cc2c1NC(=O)CN1CCOCC1	none
Cc1ccc(C(=O)n2nc(-c3cccnc3)nc2N)cc1	KLK5 inh 74, FXIa inh 48, FXIIa inh 1536 94, thrombin 1536 82
O=C(Cn1nc(-c2ccccc2)ccc1=O)NCC1CCCO1 (stereo not given)	none
O=C(NCC1CCCO1)c1cc2c(=O)[nH]c3ccccc3c2s1 (stereo not given)	none (no result: KLK5 inh)
O=C(CSc1ncccn1)n1c2c(c3ccccc31)CCCC2	KLK5 inh 77
CN(C)CCNc1ncnc2c1sc1nc(-c3ccccc3)c3c(c12)CCCC3	FXIIa inh 1536 42
O=C1CC(O)(C(F)(F)F)Oc2c1ccc1ccccc21 (stereo not given)	KLK5 inh 93
CCOC(=O)N1CCN(C(=O)c2ccccc2NC(=O)c2ccc(F)cc2)CC1	KLK5 inh 58
CCOc1ccc(-n2c(SCC(=O)Nc3cc(C)on3)nnc2-c2c[nH]c3ccccc23)cc1	FXIIa inh 1536 48
N/C(=N\NC(=O)c1cccs1)c1cc2cc(Cl)ccc2oc1=O	none
Cn1c(SCC(=O)N2c3ccccc3CCc3ccccc32)nnc1-c1cc2ccccc2cc1O	thrombin 1536 101
CN(CCOC(=O)/C=C/c1ccccc1)C(C)(C)C	none
O=C(c1ccco1)N1CCN(C(=O)C2CCCc3c2[nH]c2ccc(Cl)cc32)CC1 (stereo not given)	none
O=C(Nc1ccc(Oc2cccnc2)cc1)c1ccccc1F	none
CCC(=O)Nc1ccc(S(=O)(=O)Nc2ccc(Cl)nn2)cc1	none
CC1CCN(c2nc3ccccc3nc2C(C#N)C(=O)OC2CCCCC2)CC1 (stereo not given)	none
CN(C)C(=O)N1CCC(C(=O)N2CCCC(C(=O)c3cccc4ccccc34)C2)CC1 (stereo not given)	none (no result: KLK5 inh)
CC1CN(c2nc3ccccc3nc2C(C#N)C(=O)OC2CCCCC2)CC(C)O1 (stereo not given)	KLK5 inh 64
N=C1C=CC=C2C1=NC1(CCCCC1)N2O	KLK5 inh 98, thrombin 1536 104
CCCN1CCC2(CC1)C(C#N)=C(N)Oc1c2sc2nc(C)cc(C)c12	none
O=c1[nH]nc(Cc2ccc(Cl)cc2Cl)c2ccccc12	none
CCOC(=O)c1ccc2c(c1)nc(C1CCN(S(=O)(=O)c3cccs3)CC1)n2CC	FXIIa inh 1536 52
O=C(CNc1cc(S(=O)(=O)N2CCOCC2)ccc1N1CCCC1)N1CCc2ccccc21	none
CC(=O)N1CCN(c2ccc(NC(=O)c3ccc(N4CCCC4)c([N+](=O)[O-])c3)cc2Cl)CC1	none
N#Cc1c[nH]n2c(=O)c3c(nc12)CCC3	none
FC(F)(F)c1ccc(Nc2nnnc3ccccc23)cc1	none
CC(=O)Nc1c(O)nc(SCC(=O)Nc2nnc(SCc3ccccc3)s2)[nH]c1=O	none
COc1ccc(C2=CC(c3c(C)nn(-c4ccccc4)c3Cl)n3nnnc3N2)cc1OC (stereo not given)	none
CCOC(=O)C1(C)C=C(Nc2cccc(OC)c2)C(=O)N1c1ccccc1 (stereo not given)	KLK5 inh 44
CCN(CC)CCNC(=O)c1ccc(NC(=O)c2cccc(S(=O)(=O)Nc3ccc(C)cc3)c2)cc1	FXIa inh 101
Oc1ccc(C2Nc3cccc4cccc(c34)N2)c(O)c1	KLK5 inh 57, thrombin 1536 67
CN(C)S(=O)(=O)Oc1ccsc1C(=O)Nc1ccc(Cl)c(Cl)c1	FXIIa inh 1536 42

From PubChem BioAssay
